Calls of active or inactive are those of the source. The rule behind the calls is not given here.
Tests used:
[1] = molecular target: T1, von Hippel-Lindau disease tumor suppressor/Mitogen-activated protein kinase kinase kinase 10 (Homo sapiens) (UniProt Q02779+P40337); experiment: PROTAC activity at VHL/DOX-inducible MLK2 (unknown origin) overexpressed in human A-375 cells assessed as protein degradation at 0.1 to 5 uM incubated for 24 hrs by immunoblot analysis; assay type: cell-based; details: dose 0.1-5 µM
Method in brief: (§1)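 A375 cells carried lentiviral DOX-inducible MLK1, MLK2 or MLK4 and were grown in RPMI-1640 with 10% FBS. Cells were seeded at 100 000/well and induced with 1 μg/mL DOX. After 24 h they were treated at 0.1–5 μM for 24 h, with DMSO as control. Levels were read by ECL immunoblot of RIPA lysates, with GAPDH or β-actin loading control.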

[2] = molecular target: T2, von Hippel-Lindau disease tumor suppressor/Mitogen-activated protein kinase kinase kinase 21 (Homo sapiens) (UniProt P40337+Q5TCX8); experiment: PROTAC activity at VHL/DOX-inducible MLK4 (unknown origin) overexpressed in human A-375 cells assessed as protein degradation at 0.1 to 5 uM incubated for 24 hrs by immunoblot analysis; assay type: cell-based; details: dose 0.1-5 µM; method in brief: as §1
[3] = molecular target: T3, von Hippel-Lindau disease tumor suppressor/Mitogen-activated protein kinase kinase kinase 11 (Homo sapiens, UniProt Q16584+P40337); experiment: PROTAC activity at VHL/DOX-inducible MLK3 (unknown origin) overexpressed in human HCC1806 cells assessed as protein degradation at 0.5 uM measured after 24 hrs by shotgun proteomic analysis; assay type: cell-based
Method in brief: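 HCC1806 cells with DOX-inducible MLK3 were seeded at 150 000/well and induced with DOX for 24 h, then treated with 0.5 μM PROTAC or DMSO for 24 h. Total lysates were chloroform/methanol precipitated, reduced and alkylated with TCEP/CAA, and trypsin-digested at 37 °C overnight. Shotgun LC-MS/MS followed, with log2 fold change and t-test p-values (n = 3).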

[4] = molecular target: T3, von Hippel-Lindau disease tumor suppressor/Mitogen-activated protein kinase kinase kinase 11; experiment: PROTAC activity at VHL/MLK3 in human MDA-MB-468 cells assessed as protein degradation measured after 4 to 48 hrs by Western blot analysis; assay type: cell-based; details: dose 1.0 µM, time 4-48 hrs
Method in brief: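 MCF-7 and MDA-MB-468 cells were seeded at 100 000/well and treated with 1 μM PROTAC for 4–48 h, with DMSO as control. MLK3 was quantified by immunoblot as percent remaining, and t1/2 of degradation was derived from the time course.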

[5] = molecular target: T3, von Hippel-Lindau disease tumor suppressor/Mitogen-activated protein kinase kinase kinase 11; experiment: PROTAC activity at VHL/MLK3 in human MCF7 cells assessed as protein degradation at 1 uM by Western blot analysis; assay type: cell-based; details: time 4-48 hrs, TDE = time-dependent effect
[6] = molecular target: T3, von Hippel-Lindau disease tumor suppressor/Mitogen-activated protein kinase kinase kinase 11; experiment: PROTAC activity at VHL/MLK3 in human MDA-MB-468 cells assessed as protein degradation at 1 uM by Western blot analysis; assay type: cell-based; details: time 4-48 hrs, TDE = time-dependent effect
[7] = molecular target: T3, von Hippel-Lindau disease tumor suppressor/Mitogen-activated protein kinase kinase kinase 11; experiment: PROTAC activity at VHL/MLK3 in human MDA-MB-468 cells assessed as half life of protein degradation at 1 uM by Western blot analysis; assay type: cell-based
Method in brief: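 Endogenous MLK3: cells seeded at 100 000/well, treated next day with 1 μM PROTAC for 4–48 h, DMSO control; immunoblot with GAPDH or β-actin loading control. Remaining MLK3 quantified over time and t1/2 derived.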

[8] = molecular target: T3, von Hippel-Lindau disease tumor suppressor/Mitogen-activated protein kinase kinase kinase 11; experiment: PROTAC activity at VHL/MLK3 in human MCF7 cells assessed as protein degradation at 0.1 to 5 uM measured after 24 hrs by Western blot analysis relative to control; assay type: cell-based; details: dose 0.1-5 µM
Method in brief: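 Endogenous MLK3: cells seeded at 100 000/well, treated next day for 24 h with PROTAC at 0.1–5 μM, DMSO control; immunoblot with GAPDH or β-actin loading control. Remaining MLK3 percentage plotted against concentration to derive DC50 and Dmax.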

MCF7 [9] = experiment: Effect on MLK3 mRNA level in human MCF7 cells at 1 uM measured after 24 hrs by RT-qPCR analysis; assay type: functional, cell-based
Method in brief: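 Total RNA extracted from MCF-7 and MDA-MB-468 cells 24 h after PROTAC treatment, purity and concentration checked spectrophotometrically, reverse transcribed to cDNA and MLK3 transcript quantified by RT-qPCR.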

[10] = molecular target: von Hippel-Lindau disease tumor suppressor/Mitogen-activated protein kinase kinase kinase 9 (Homo sapiens) (UniProt P80192+P40337); experiment: PROTAC activity at VHL/MLK1 in human MCF7 cells assessed as protein degradation at 1 uM incubated for 24 hrs by immunoblot analysis; assay type: cell-based
Method in brief: (§2)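 Endogenous MLK1, MLK2 or MLK4 levels in MCF-7 and MDA-MB-468 cells. Cells were grown in high-glucose DMEM with 10% FBS, seeded at 100 000 cells/well and treated the next day for 24 h, with DMSO as control. Lysis was in RIPA with protease inhibitor, followed by 10% SDS-PAGE, nitrocellulose transfer and ECL immunoblot with GAPDH or β-actin as loading control.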

[11] = molecular target: T1, von Hippel-Lindau disease tumor suppressor/Mitogen-activated protein kinase kinase kinase 10 (Homo sapiens); experiment: PROTAC activity at VHL/MLK2 in human MDA-MB-468 cells assessed as protein degradation at 1 uM incubated for 24 hrs by immunoblot analysis; assay type: cell-based; method in brief: as §2
[12] = molecular target: T2, von Hippel-Lindau disease tumor suppressor/Mitogen-activated protein kinase kinase kinase 21 (Homo sapiens); experiment: PROTAC activity at VHL/MLK4 in human MDA-MB-468 cells assessed as protein degradation at 1 uM incubated for 24 hrs by immunoblot analysis; assay type: cell-based; method in brief: as §2
[13] = molecular target: T2, von Hippel-Lindau disease tumor suppressor/Mitogen-activated protein kinase kinase kinase 21 (Homo sapiens); experiment: PROTAC activity at IAP/MLK4 in human MCF7 cells assessed as protein degradation at 1 uM incubated for 24 hrs by immunoblot analysis; assay type: cell-based; method in brief: as §2
[14] = molecular target: T1, von Hippel-Lindau disease tumor suppressor/Mitogen-activated protein kinase kinase kinase 10 (Homo sapiens); experiment: PROTAC activity at IAP/MLK2 in human MDA-MB-468 cells assessed as protein degradation at 1 uM incubated for 24 hrs by immunoblot analysis; assay type: cell-based; method in brief: as §2
[15] = molecular target: T2, von Hippel-Lindau disease tumor suppressor/Mitogen-activated protein kinase kinase kinase 21 (Homo sapiens); experiment: PROTAC activity at IAP/MLK4 in human MDA-MB-468 cells assessed as protein degradation at 1 uM incubated for 24 hrs by immunoblot analysis; assay type: cell-based; method in brief: as §2
[16] = molecular target: T3, von Hippel-Lindau disease tumor suppressor/Mitogen-activated protein kinase kinase kinase 11; experiment: PROTAC activity at VHL/MLK3 in human MDA-MB-468 cells assessed as decrease in JNK pathway at 1 uM measured after 24 hrs by immunoblot analysis; assay type: cell-based
MDA-MB-468 [17] = experiment: Inhibition of colony formation in human MDA-MB-468 cells harboring siMLK3 by crystal violet staining based analysis; assay type: functional, cell-based
Method in brief: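 MCF-7 or MDA-MB-468 seeded at 10 000 cells/well, transfected next day with MAP3K11 SMARTpool siRNA or nontargeting control siRNA; crystal violet staining 7 days after transfection. Knockdown confirmed by immunoblot.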

MDA-MB-468 [18] = experiment: Induction of apoptosis in human MDA-MB-468 cells at 1 uM measured after 48 hrs by Annexin V-FITC/PI staining based flow cytometry; assay type: functional, cell-based
Method in brief: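 Cells seeded at 50 000/well, treated 48 h with 1 μM PROTAC or DMSO; cells plus supernatant stained with Alexa Fluor488 Annexin V for 30 min at room temperature in the dark, PI added 5 min before flow cytometry. At least three repeats.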

MCF7 [19] = experiment: Effect on cell cycle in human MCF7 cells at 1 uM measured after 48 hrs by PI staining based flow cytometry; assay type: functional
Method in brief: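 Cells seeded at 50 000/well, exposed to 1 μM PROTAC or DMSO for 48 h, trypsinized, fixed in ice-cold methanol and held at –20 °C; next day stained with PI/RNase solution and read by flow cytometry. Two independent experiments.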

[20] = PROTAC activity at IAP/MLK1 in human MCF7 cells assessed as protein degradation at 1 uM incubated for 24 hrs by immunoblot analysis

T1 sequence (P40337 whole entry, looked up): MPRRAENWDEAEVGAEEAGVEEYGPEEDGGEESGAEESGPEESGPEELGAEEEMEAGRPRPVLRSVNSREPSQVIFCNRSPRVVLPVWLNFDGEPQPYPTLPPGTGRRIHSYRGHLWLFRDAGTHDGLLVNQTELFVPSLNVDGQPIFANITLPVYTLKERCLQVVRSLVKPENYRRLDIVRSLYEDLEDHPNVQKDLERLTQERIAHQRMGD
T1 sequence (Q02779 whole entry, looked up): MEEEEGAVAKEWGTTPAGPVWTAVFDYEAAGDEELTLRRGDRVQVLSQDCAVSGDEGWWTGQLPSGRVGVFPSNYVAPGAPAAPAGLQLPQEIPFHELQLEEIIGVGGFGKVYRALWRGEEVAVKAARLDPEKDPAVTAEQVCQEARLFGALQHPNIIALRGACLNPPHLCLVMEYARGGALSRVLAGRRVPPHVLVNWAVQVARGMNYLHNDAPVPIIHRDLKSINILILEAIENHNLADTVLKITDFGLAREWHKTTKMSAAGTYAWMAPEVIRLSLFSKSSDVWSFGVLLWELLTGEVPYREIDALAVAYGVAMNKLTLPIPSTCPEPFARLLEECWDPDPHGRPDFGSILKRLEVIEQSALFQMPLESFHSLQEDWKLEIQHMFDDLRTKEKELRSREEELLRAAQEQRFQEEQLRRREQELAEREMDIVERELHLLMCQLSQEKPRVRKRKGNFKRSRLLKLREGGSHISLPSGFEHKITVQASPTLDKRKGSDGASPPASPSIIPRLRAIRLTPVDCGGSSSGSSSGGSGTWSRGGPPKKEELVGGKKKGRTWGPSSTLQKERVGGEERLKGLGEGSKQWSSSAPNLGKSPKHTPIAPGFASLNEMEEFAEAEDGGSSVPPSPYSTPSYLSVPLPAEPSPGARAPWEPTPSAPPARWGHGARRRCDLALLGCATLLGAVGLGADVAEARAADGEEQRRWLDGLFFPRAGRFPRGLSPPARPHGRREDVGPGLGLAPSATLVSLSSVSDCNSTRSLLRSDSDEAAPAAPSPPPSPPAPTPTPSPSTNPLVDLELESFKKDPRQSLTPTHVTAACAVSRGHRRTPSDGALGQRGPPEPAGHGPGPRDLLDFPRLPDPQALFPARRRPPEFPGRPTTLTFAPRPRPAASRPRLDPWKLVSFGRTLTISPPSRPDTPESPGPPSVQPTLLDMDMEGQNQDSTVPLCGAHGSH
T3 sequence (P40337 whole entry, looked up): as the sequence (P40337 whole entry, looked up) above
T3 sequence (Q16584 whole entry, looked up): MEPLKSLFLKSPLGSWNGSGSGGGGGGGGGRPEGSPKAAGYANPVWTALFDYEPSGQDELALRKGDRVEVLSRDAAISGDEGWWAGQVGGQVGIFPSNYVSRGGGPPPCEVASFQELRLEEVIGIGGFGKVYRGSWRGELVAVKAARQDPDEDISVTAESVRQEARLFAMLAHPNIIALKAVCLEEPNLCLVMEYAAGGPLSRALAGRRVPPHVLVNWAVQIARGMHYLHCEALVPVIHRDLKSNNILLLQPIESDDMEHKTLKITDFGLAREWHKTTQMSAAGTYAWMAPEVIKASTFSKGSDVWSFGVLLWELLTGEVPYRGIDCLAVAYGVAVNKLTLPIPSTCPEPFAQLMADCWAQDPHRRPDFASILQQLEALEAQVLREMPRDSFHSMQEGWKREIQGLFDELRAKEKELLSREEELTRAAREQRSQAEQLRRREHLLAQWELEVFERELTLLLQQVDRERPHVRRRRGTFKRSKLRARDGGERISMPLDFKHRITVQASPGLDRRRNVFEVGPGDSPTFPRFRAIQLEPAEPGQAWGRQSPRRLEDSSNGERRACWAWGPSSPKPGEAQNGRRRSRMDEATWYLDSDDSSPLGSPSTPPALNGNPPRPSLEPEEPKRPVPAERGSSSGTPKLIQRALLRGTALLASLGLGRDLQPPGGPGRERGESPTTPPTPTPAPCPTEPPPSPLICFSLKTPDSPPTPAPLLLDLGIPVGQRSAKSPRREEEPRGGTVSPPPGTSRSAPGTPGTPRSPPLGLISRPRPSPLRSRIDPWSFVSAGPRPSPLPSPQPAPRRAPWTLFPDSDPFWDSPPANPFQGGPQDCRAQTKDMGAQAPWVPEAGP
T2 sequence (P40337 whole entry, looked up): as the sequence (P40337 whole entry, looked up) above
T2 sequence (Q5TCX8 whole entry, looked up): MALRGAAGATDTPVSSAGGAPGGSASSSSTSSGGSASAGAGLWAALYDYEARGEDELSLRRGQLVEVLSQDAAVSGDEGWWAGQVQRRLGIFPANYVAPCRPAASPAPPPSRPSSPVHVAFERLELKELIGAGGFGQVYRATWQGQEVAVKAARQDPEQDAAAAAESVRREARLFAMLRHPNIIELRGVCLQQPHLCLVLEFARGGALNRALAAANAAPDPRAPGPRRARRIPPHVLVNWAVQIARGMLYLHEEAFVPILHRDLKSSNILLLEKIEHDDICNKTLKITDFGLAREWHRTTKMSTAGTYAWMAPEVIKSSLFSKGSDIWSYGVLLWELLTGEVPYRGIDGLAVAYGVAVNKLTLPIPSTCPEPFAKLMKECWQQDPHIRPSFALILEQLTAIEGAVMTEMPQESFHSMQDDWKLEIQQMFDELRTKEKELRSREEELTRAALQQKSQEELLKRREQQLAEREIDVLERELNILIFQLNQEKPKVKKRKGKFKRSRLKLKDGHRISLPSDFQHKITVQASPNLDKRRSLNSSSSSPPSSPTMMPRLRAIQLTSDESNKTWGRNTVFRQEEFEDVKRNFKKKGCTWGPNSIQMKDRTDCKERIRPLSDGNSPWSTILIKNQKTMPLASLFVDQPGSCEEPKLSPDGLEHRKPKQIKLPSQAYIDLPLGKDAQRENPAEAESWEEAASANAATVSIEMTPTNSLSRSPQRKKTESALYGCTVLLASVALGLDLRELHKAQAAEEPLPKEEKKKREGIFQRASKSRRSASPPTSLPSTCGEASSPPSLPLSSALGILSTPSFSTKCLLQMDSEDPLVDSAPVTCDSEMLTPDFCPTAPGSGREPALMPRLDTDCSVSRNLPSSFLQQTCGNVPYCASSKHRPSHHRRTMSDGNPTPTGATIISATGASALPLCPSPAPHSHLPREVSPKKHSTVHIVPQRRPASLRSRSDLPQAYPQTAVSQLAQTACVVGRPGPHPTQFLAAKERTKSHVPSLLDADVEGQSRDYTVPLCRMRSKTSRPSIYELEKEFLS
von Hippel-Lindau disease tumor suppressor/Mitogen-activated protein kinase kinase kinase 9 (Homo sapiens), sequence (P40337 whole entry, looked up): as the sequence (P40337 whole entry, looked up) above
von Hippel-Lindau disease tumor suppressor/Mitogen-activated protein kinase kinase kinase 9 (Homo sapiens), sequence (P80192 whole entry, looked up): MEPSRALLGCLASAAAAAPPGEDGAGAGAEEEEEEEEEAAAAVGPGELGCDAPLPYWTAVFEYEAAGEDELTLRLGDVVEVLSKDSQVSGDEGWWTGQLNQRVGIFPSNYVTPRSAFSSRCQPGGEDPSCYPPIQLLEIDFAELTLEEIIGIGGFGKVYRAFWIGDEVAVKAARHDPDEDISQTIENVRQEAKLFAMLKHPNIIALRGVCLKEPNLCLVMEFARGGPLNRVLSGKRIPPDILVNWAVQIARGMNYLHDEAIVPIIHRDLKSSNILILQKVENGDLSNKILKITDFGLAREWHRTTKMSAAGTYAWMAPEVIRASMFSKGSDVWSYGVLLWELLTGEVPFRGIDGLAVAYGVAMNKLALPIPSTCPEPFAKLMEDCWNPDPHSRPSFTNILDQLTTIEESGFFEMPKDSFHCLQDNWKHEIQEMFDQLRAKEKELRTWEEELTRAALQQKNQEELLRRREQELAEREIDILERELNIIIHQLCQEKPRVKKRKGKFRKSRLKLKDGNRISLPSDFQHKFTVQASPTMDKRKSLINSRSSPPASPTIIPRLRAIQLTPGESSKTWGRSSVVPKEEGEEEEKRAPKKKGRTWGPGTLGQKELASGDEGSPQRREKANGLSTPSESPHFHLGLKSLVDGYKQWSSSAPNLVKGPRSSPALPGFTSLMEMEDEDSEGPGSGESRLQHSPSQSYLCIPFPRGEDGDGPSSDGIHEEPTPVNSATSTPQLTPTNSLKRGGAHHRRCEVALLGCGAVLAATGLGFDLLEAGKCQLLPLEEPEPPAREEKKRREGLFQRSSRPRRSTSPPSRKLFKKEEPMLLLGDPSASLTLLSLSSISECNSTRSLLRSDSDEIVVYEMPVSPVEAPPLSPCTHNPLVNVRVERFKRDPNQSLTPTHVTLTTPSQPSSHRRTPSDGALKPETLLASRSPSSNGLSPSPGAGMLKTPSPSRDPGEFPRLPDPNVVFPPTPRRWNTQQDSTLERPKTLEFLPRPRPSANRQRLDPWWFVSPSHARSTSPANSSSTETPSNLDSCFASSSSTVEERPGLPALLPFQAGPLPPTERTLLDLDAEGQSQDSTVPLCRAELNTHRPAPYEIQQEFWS

With `CCSCc1ccc2c(c1)c1c3c(c4c5cc(CSCC)ccc5n5c4c1n2[C@H]1C[C@](O)(C(=O)NCCOCCOCCOCC(=O)N[C@H](C(=O)N2C[C@H](O)C[C@H]2C(=O)N[C@@H](C)c2ccc(-c4scnc4C)cc2)C(C)(C)C)[C@]5(C)O1)CNC3=O` the Activity [1] was “inactive”, the Activity [2] was “inactive” and the Activity [3] was “Active”. The Activity [4] was “Dose-Dependent Effect”, the Activity [5] was “Tde” and the Activity [6] was “Tde”. The T1/2 [7] was 4 h, the Emax [8] was 77% and the Activity (MCF7 [9]) was “inactive”. The Activity [10] was “inactive”, the Activity [11] was “inactive” and the Activity [12] was “inactive”. The Activity [13] was “inactive”, the Activity [14] was “inactive” and the Activity [15] was “inactive”. For the same compound, the Activity [16] was “Active”, the inhibition (MDA-MB-468 [17]) was “Active” and the Activity (MDA-MB-468 [18]) was “Active”. For the same compound, the Activity (MCF7 [19]) was “inactive” and the Activity [20] was “inactive”.
